The source of these data is ChEMBL document CHEMBL1817572, “New, potent, selective, and short-acting peptidic V1a receptor agonists” (J Med Chem, 2011).

The structures appear in SMILES notation. Numbered stars: 1 amine (or outer) side, 2 acyl side, 3 side chain; on linkers, the order of the positions; unused ones are H or OH. Bridge positions count the residues as written; N and C are the ends. Square brackets hold non-standard residues; d marks the D form. Peptide text beside a SMILES is read from it. Orn(Me) = CN(CCC[C@H](N[*:1])C(=O)[*:2])[*:3]; X5 = CC(C)CCNCCC[C@H](N[*:1])C(=O)[*:2]; X4 = CONC(=O)CC[C@H](N[*:1])C(=O)[*:2]; Dab(iPr) = CC(C)NCC[C@H](N)C(=O)O; 2Thi = N[C@@H](Cc1cccs1)C(=O)O; Aad = N[C@@H](CCCC(=O)O)C(=O)O; Orn = NCCC[C@H](N)C(=O)O; Dab = NCC[C@H](N)C(=O)O; Dap = NC[C@H](N)C(=O)O Where only a bound is given, the exact number is not on record here.

For assay [1], the species on record is Homo sapiens. In words: Selectivity ratio of EC50 for human oxytocin receptor to EC50 for human vasopressin V1a receptor.
A further assay deals with T1, Oxytocin receptor (Homo sapiens, UniProt P30559).
T1 sequence (P30559 whole entry): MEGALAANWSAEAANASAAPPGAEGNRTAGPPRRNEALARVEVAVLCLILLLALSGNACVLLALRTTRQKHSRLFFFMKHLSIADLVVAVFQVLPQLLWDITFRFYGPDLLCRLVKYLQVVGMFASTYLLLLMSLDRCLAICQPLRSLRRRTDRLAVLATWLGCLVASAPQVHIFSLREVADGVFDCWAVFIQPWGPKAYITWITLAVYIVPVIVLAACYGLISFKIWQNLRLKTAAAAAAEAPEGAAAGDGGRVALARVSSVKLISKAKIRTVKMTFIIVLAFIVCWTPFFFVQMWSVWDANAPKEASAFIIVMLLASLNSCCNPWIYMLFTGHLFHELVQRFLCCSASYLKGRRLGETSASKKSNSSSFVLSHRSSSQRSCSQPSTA
In words: Agonist activity at human OT receptor expressed in CHO-K1 cells by luciferase reporter gene assay. Format: functional, cell-based. On the technique in general: A reporter such as luciferase makes a cellular process visible.

The target of assay [2] is Vasopressin V1a/V2 (Homo sapiens) (UniProt P30518+P37288). In words: Selectivity ratio of EC50 for human vasopressin V2 receptor to EC50 for human vasopressin V1a receptor.
Chain of Vasopressin V1a/V2 (Homo sapiens) (P30518 whole entry, looked up): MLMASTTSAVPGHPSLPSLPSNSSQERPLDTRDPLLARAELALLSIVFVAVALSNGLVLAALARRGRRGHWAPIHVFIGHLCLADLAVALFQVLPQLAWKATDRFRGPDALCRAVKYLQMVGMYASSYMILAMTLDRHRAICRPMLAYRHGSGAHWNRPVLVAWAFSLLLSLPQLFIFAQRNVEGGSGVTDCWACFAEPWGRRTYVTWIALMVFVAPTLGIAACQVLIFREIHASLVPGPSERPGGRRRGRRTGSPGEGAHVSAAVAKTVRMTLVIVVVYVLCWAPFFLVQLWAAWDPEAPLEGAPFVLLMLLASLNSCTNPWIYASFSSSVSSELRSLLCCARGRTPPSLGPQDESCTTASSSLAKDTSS
Chain of Vasopressin V1a/V2 (Homo sapiens) (P37288 whole entry, looked up): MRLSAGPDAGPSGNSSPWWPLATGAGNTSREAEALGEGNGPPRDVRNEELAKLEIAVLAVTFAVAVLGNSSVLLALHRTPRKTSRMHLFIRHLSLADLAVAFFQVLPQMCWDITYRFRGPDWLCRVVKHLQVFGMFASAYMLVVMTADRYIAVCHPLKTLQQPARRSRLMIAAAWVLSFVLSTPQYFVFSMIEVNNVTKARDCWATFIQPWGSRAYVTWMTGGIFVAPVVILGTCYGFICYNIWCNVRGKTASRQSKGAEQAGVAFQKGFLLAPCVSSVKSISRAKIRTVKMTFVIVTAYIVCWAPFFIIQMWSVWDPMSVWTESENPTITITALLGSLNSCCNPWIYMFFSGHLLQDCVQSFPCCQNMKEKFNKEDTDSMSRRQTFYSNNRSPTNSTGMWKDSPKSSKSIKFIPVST
The target of the next assay is Vasopressin V2 receptor (Homo sapiens, UniProt P30518). In words: Agonist activity at recombinant human vasopressin V2 receptor expressed in HEK293 cells by luciferase reporter gene assay. The format is functional, cell-based.
Chain of Vasopressin V2 receptor (P30518 whole entry): as the sequence (P30518 whole entry, looked up) above
Another assay addresses Vasopressin V1a receptor (Homo sapiens, UniProt P37288). Description: Agonist activity at recombinant human vasopressin V1a receptor expressed in HEK293 cells by luciferase reporter gene assay. The format is functional, cell-based. As to conditions: read-out: EC50.
The target in another assay is T2, Vasopressin V1b receptor (Homo sapiens, UniProt P47901).
T2 sequence (P47901 whole entry): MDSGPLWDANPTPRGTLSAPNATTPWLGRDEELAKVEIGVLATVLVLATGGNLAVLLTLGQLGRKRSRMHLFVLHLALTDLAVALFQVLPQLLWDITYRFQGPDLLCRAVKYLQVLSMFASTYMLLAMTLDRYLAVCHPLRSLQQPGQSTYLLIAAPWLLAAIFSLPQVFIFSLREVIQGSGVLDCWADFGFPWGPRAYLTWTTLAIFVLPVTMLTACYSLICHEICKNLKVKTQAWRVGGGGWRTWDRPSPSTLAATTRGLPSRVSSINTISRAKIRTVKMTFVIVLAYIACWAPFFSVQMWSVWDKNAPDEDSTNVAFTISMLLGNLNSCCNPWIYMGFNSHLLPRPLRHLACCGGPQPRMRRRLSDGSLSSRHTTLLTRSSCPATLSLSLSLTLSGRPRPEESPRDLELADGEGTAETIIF
In words: Agonist activity at recombinant human vasopressin V1b receptor expressed in Flp-In-293 cells by luciferase reporter gene assay. The format is functional, cell-based. The following applies: read-out: EC50. In outline: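 Reporter gene assays in HEK293 cells transiently cotransfected with V1a (human or rat) or human V2 receptor vector plus NFAT-luciferase (V1a) or CRE-luciferase (V2) reporter; V1b in Flp-In-293 stably expressing receptor, OT in CHO-K1 stably expressing receptor, both transiently transfected with NFAT-luciferase. Two days post-transfection, peptides added for 5 h at 37 °C, lysis with luciferin, luminescence read.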

For assay [3], the species on record is Homo sapiens. In words: Selectivity ratio of EC50 for human vasopressin V1b receptor to EC50 for human vasopressin V1a receptor.

Chain of Vasopressin V1a receptor (P37288 whole entry): as the sequence (P37288 whole entry, looked up) above

Turning to `CC[C@H](C)[C@@H]1NC(=O)[C@H](Cc2ccccc2)NC(=O)[C@@H](N)CSSC[C@@H](C(=O)N2CCC[C@H]2C(=O)N[C@@H](CCCNC)C(=O)NCC(N)=O)NC(=O)[C@H](CC(N)=O)NC(=O)[C@H](CC(N)=O)NC1=O` (H-CFINNCP[Orn(Me)]G-NH2; disulfide 1-6), the Ratio EC50 in the assay filed under Homo sapiens [1] is above 4100; in assay [2], above 4100; in the assay listed under Homo sapiens [3], 27. In addition, the EC50 at Oxytocin receptor (cho-k1, read-out: EC50) was above 10000 nM; on Oxytocin receptor (read-out: pEC50 (converted)) it was above 10000 nM; at Vasopressin V2 receptor (hek293, read-out: EC50) it was above 10000 nM; at Vasopressin V2 receptor (read-out: pEC50 (converted)) it was above 10000 nM; on Vasopressin V1a receptor, 2.4 nM; on Vasopressin V1b receptor, 65 nM.
For the compound `CC[C@H](C)[C@@H]1NC(=O)[C@H](Cc2ccccc2)NC(=O)[C@@H](N)CSSC[C@@H](C(=O)N2CCC[C@H]2C(=O)N[C@@H](CN)C(=O)NCC(N)=O)NC(=O)[C@H](CC(N)=O)NC(=O)[C@H](CCC(N)=O)NC1=O` (H-CFIQNCP[Dap]G-NH2; disulfide 1-6), the figures for the Ratio EC50 (in the assay filed under Homo sapiens [1]; in assay [2]; in the assay listed under Homo sapiens [3]) were above 330, 24 and 7, respectively. Besides, the EC50 was above 10000 nM at Oxytocin receptor (cho-k1, read-out: EC50); above 10000 nM at Oxytocin receptor (read-out: pEC50 (converted)); 720 nM at Vasopressin V2 receptor (read-out: EC50); 30 nM at Vasopressin V1a receptor; 210 nM on Vasopressin V1b receptor.
For the compound `CC[C@H](C)[C@@H]1NC(=O)[C@H](Cc2ccccc2)NC(=O)[C@@H](N)CSSC[C@@H](C(=O)N2CCC[C@H]2C(=O)N[C@@H](CCCNCCC(C)C)C(=O)NCC(N)=O)NC(=O)[C@H](CC(N)=O)NC(=O)[C@H](CCC(N)=O)NC1=O` (H-CFIQNCP[X5]G-NH2; disulfide 1-6), the Ratio EC50 was 53 in the assay filed under Homo sapiens [1], 230 in assay [2] and 120 in the assay filed under Homo sapiens [3]. Further, the EC50 on Oxytocin receptor (read-out: EC50) came to 44 nM; at Vasopressin V2 receptor (read-out: EC50), 190 nM; at Vasopressin V1a receptor, 0.82 nM; at Vasopressin V1b receptor, 100 nM.
Regarding `CC[C@H](C)[C@@H]1NC(=O)[C@H](Cc2ccccc2)NC(=O)[C@@H](N)CSSC[C@@H](C(=O)N2CCC[C@H]2C(=O)N[C@@H](CCNC(C)C)C(=O)NCC(N)=O)NC(=O)[C@H](CC(N)=O)NC(=O)[C@H](CCCC(N)=O)NC1=O` (H-CFI[Aad](NH2)NCP[Dab(iPr)]G-NH2; disulfide 1-6), the Ratio EC50 in the assay listed under Homo sapiens [1] was above 550; in assay [2], 61; in the assay filed under Homo sapiens [3], 53. Besides, the EC50 is above 10000 nM on Oxytocin receptor (cho-k1, read-out: EC50); above 10000 nM on Oxytocin receptor (read-out: pEC50 (converted)); 1100 nM on Vasopressin V2 receptor (read-out: EC50); 18 nM on Vasopressin V1a receptor; 960 nM at Vasopressin V1b receptor.
As to `CC[C@H](C)[C@@H]1NC(=O)[C@H](Cc2ccccc2)NC(=O)[C@@H](N)CSSC[C@@H](C(=O)N2CCC[C@H]2C(=O)N[C@@H](CCCN)C(=O)NCC(N)=O)NC(=O)[C@H](CC(N)=O)NC(=O)[C@H](CCC(=O)NOC)NC1=O` (H-CFI[X4]NCP[Orn]G-NH2; disulfide 1-6), the values for the Ratio EC50 (in the assay filed under Homo sapiens [1]; in assay [2]; in the assay filed under Homo sapiens [3]) were above 9000, 1500 and 25, respectively. The EC50 at Oxytocin receptor (cho-k1, read-out: EC50) was above 10000 nM; on Oxytocin receptor (read-out: pEC50 (converted)), above 10000 nM; on Vasopressin V2 receptor (read-out: EC50), 1700 nM; on Vasopressin V1a receptor, 1.1 nM; on Vasopressin V1b receptor it was 28 nM.
As to `CC[C@H](C)[C@@H]1NC(=O)[C@H](Cc2cccs2)NC(=O)[C@@H](N)CSSC[C@@H](C(=O)N2CCC[C@H]2C(=O)N[C@@H](CCN)C(=O)NCC(N)=O)NC(=O)[C@H](CC(N)=O)NC(=O)[C@H](CC(N)=O)NC1=O` (H-C[2Thi]INNCP[Dab]G-NH2; disulfide 1-6), the Ratio EC50 is above 830 in the assay listed under Homo sapiens [1], above 830 in assay [2] and 42 in the assay filed under Homo sapiens [3]. Further, the EC50 on Oxytocin receptor (cho-k1, read-out: EC50) was above 10000 nM; at Oxytocin receptor (read-out: pEC50 (converted)), above 10000 nM; at Vasopressin V2 receptor (hek293, read-out: EC50) it was above 10000 nM; on Vasopressin V2 receptor (read-out: pEC50 (converted)), above 10000 nM; on Vasopressin V1a receptor it was 12 nM; on Vasopressin V1b receptor, 510 nM.
